Data as given in ChEMBL document CHEMBL2331310 (Bioorg Med Chem Lett, 2013).
pIC50: −log10 of the molar value. Active and inactive are the calls of the source. The calls are words filed in the database; no cut-off is given here.

Legend:
DU-145 [1] = assay: Induction of AGT ablation in human DU145 cells assessed as [benzene-3H]-O6-benzylguanine binding at 80 uM after 4 hrs; type: functional
Summary of the method: (§1)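 DU145 human prostate carcinoma cells (about 42,000 AGT molecules/cell) were treated with 80 μM agent for 2 h or 4 h. Remaining AGT level was then measured relative to untreated cells.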

DU-145 [2] = assay: Cytotoxicity against human DU145 cells expressing AGT after 4 to 24 hrs by clonogenic assay in presence of 100 uM of AGT inhibitor O6-BG; type: functional, cell-based
Summary of the method: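 DU145 cells (42,000 AGT molecules/cell) were pretreated with 100 μM O6-BG for 2 h, then exposed to graded drug concentrations. Cytotoxicity was then assessed.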

EMT6 [3] = assay: Cytotoxicity against mouse AGT negative EMT6 cells under aerobic conditions after 4 to 24 hrs by clonogenic assay; type: functional, cell-based; details: for CC50: read-out: LC50 (the source's name)
Summary of the method: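 Murine mammary carcinoma cells lacking AGT expression were exposed to graded concentrations for short (4 h) or long (24 h) periods. LC50 was taken from cytotoxicity curves.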

EMT6 [4] = assay: Ratio of laromustine IC50 for compound IC50 for mouse AGT negative EMT6 cells; type: functional
DU-145 [5] = assay: Induction of AGT ablation in human DU145 cells assessed as [benzene-3H]-O6-benzylguanine binding at 80 uM after 2 hrs; type: functional; summary of the method: as §1
L1210 = assay: Binding affinity to mouse L1210 cell DNA assessed as DNA cross-linking activity at 10 to 50 uM using H33258 dye by rapid DNA renaturation assay; type: cell-based
DU-145 [6] = assay: Cytotoxicity against human DU145 cells expressing AGT at 10 to 80 uM after 4 hrs by clonogenic assay; type: functional, cell-based
Summary of the method: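 DU145 human prostate carcinoma cells, which naturally express about 42,000 AGT molecules/cell, were exposed to graded drug concentrations for 4 h or 24 h. Cytotoxicity was expressed as LC50.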

DU-145 [7] = assay: Cytotoxicity against human DU145 cells expressing AGT after 4 to 24 hrs by clonogenic assay; type: functional; details: read-out: LC50 (the source's name)
Summary of the method: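 Human prostate carcinoma cells with natural AGT expression (42,000 molecules/cell) were exposed to graded concentrations for 4 h or 24 h. LC50 was read from cytotoxicity curves.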

[8] = Half life in 1 mM potassium phosphate buffer at pH 7.4 at 50 uM by spectrophotometric analysis; type: physicochemical
DU-145 [9] = assay: Ratio of laromustine IC50 for compound IC50 for human DU145 cells expressing AGT; type: functional

| Structure (SMILES) | Activity (DU-145 [1]) | Activity (DU-145 [2]) | CC50 (EMT6 [3]) | Ratio IC50 (EMT6 [4]) | Activity (DU-145 [5]) | Activity (L1210) | Activity (DU-145 [6]) | CC50 (DU-145 [7]) | half-life at 50 µM [8] | Ratio IC50 (DU-145 [9]) | pIC50 (EMT6 [3]) |
| --- | --- | --- | --- | --- | --- | --- | --- | --- | --- | --- | --- |
| CN(N=O)C(=O)N(N(CCCl)S(C)(=O)=O)S(C)(=O)=O | >90% | Active | 0.7 µM | 12 | >80% | Active | Active | 6.3 µM | 10 min | >12 |  |
| CS(=O)(=O)NN(CCCl)S(C)(=O)=O [VPN-4090CE] |  |  |  |  |  | Active |  |  | 0.55 min |  |  |
| CNC(=O)N(N(CCCl)S(C)(=O)=O)S(C)(=O)=O [LAROMUSTINE] |  | Active | 8.3 µM |  |  | Active | Active | > 80 µM |  |  |  |
| CN(N(C(=O)N(CCCl)N=O)S(C)(=O)=O)S(C)(=O)=O | Active | Active |  |  | Active | Active | Active |  | 13.4 min |  |  |
| CN(NS(C)(=O)=O)S(C)(=O)=O |  |  |  |  |  |  |  | 1600 µM |  |  | 2.52 |
